Measured values from ChEMBL document CHEMBL1145047, “Design, synthesis, and evaluation of substituted phenylpropanoic acid derivatives as human peroxisome proliferator activated receptor activators. Discovery of potent and human peroxisome proliferator activated receptor alpha subtype-selective activators” (J Med Chem, 2003).

Key:
Format in all cases: functional
Rattus norvegicus [1] = experiment: In vivo percent reduction on TG of the normal rat at 0.3 mg/kg
Method in brief: (§1)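 Male Sprague-Dawley rats, 11 weeks old, fed standard chow and water ad libitum. Drug or vehicle suspended in 0.5% w/v arabic gum and given orally once daily at 0.3, 3 or 30 mg/kg; duration is 4 days in the methods and 5 days in the table. Plasma taken in the fed state. TG, FFA and total cholesterol measured enzymatically. HDL obtained by precipitation; LDL+VLDL = total minus HDL cholesterol. Values are mean percent reduction, N = 5 or 6.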

Rattus norvegicus [2] = experiment: In vivo percent reduction on TG of the normal rat at 30 mg/kg; method in brief: as §1
Rattus norvegicus [3] = experiment: In vivo percent reduction on total cholesterol of the rat at 0.3 mg/kg after 5 days; method in brief: as §1
Rattus norvegicus [4] = experiment: In vivo percent reduction on total cholesterol of the normal rat at 0.3 mg/kg; method in brief: as §1
Rattus norvegicus [5] = experiment: In vivo percent reduction on FFA of the normal rat at 3 mg/kg; method in brief: as §1
Rattus norvegicus [6] = experiment: In vivo percent reduction on TG of the rat at 30 mg/kg after 5 days; method in brief: as §1
Rattus norvegicus [7] = experiment: In vivo percent reduction on FFA of the normal rat at 30 mg/kg; method in brief: as §1
Rattus norvegicus [8] = experiment: In vivo percent reduction on FFA of the rat at 0.3 mg/kg after 5 days; method in brief: as §1
Rattus norvegicus [9] = experiment: In vivo percent reduction on FFA of the rat at 3 mg/kg after 5 days; method in brief: as §1
Rattus norvegicus [10] = experiment: In vivo percent reduction on LDL+VLDL of the rat at 3 mg/kg after 5 days; method in brief: as §1
Rattus norvegicus [11] = experiment: In vivo percent reduction on LDL+VLDL of the normal rat at 0.3 mg/kg; method in brief: as §1
Rattus norvegicus [12] = experiment: In vivo percent reduction on TG of the rat at 3 mg/kg after 5 days; method in brief: as §1
Rattus norvegicus [13] = experiment: In vivo percent reduction on total cholesterol of the normal rat at 30 mg/kg; method in brief: as §1
Rattus norvegicus [14] = experiment: In vivo percent reduction on LDL+VLDL of the normal rat at 30 mg/kg; method in brief: as §1
Rattus norvegicus [15] = experiment: In vivo percent reduction on TG of the normal rat at 3 mg/kg; method in brief: as §1
Rattus norvegicus [16] = experiment: In vivo percent reduction on LDL+VLDL of the rat at 30 mg/kg after 5 days; method in brief: as §1
Rattus norvegicus [17] = experiment: In vivo percent reduction on total cholesterol of the rat at 3 mg/kg after 5 days; method in brief: as §1
Rattus norvegicus [18] = experiment: In vivo percent reduction on FFA of the normal rat at 0.3 mg/kg; method in brief: as §1
Rattus norvegicus [19] = experiment: In vivo percent reduction on LDL+VLDL of the rat at 0.3 mg/kg after 5 days; method in brief: as §1
Rattus norvegicus [20] = experiment: In vivo percent reduction on LDL+VLDL of the normal rat at 3 mg/kg; method in brief: as §1
Rattus norvegicus [21] = experiment: In vivo percent reduction on total cholesterol of the rat at 30 mg/kg after 5 days; method in brief: as §1
Rattus norvegicus [22] = experiment: In vivo percent reduction on FFA of the rat at 30 mg/kg after 5 days; method in brief: as §1
Rattus norvegicus [23] = experiment: In vivo percent reduction on total cholesterol of the normal rat at 3 mg/kg; method in brief: as §1
Rattus norvegicus [24] = experiment: In vivo percent reduction on TG of the rat at 0.3 mg/kg after 5 days; method in brief: as §1

CC[C@@H](Cc1ccc(OC)c(C(=O)NCc2ccc(C(F)(F)F)cc2)c1)C(=O)O
Reduction (Rattus norvegicus [1]): -1%
Reduction (Rattus norvegicus [2]): 33%
Reduction (Rattus norvegicus [3]): 22%
Reduction (Rattus norvegicus [4]): 19%
Reduction (Rattus norvegicus [5]): 27%
Reduction (Rattus norvegicus [6]): 56%
Reduction (Rattus norvegicus [7]): 72%
Reduction (Rattus norvegicus [8]): 12%
Reduction (Rattus norvegicus [9]): 28%
Reduction (Rattus norvegicus [10]): 58%
Reduction (Rattus norvegicus [11]): 46%
Reduction (Rattus norvegicus [12]): 25%
Reduction (Rattus norvegicus [13]): 32%
Reduction (Rattus norvegicus [14]): 58%
Reduction (Rattus norvegicus [15]): 26%
Reduction (Rattus norvegicus [16]): 60%
Reduction (Rattus norvegicus [17]): 29%
Reduction (Rattus norvegicus [18]): 11%
Reduction (Rattus norvegicus [19]): 29%
Reduction (Rattus norvegicus [20]): 56%
Reduction (Rattus norvegicus [21]): 35%
Reduction (Rattus norvegicus [22]): 69%
Reduction (Rattus norvegicus [23]): 26%
Reduction (Rattus norvegicus [24]): 15%
